In PubChem BioAssay AID2560 (University of Pittsburgh Molecular Library Screening Center, 2010):
Some of the results follow. The source made the active and inactive calls.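 Rule for the calls: active = inhibition of at least 50% in both of the two screening runs; inconclusive = at least 50% in one run, below 50% in the other; inactive = inhibition below 50% in both runs.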

Test system: hexokinase 1 (Trypanosoma brucei)
Assay: T. brucei hexokinase 1 inhibition, single-dose recheck – biochemical, DPI cherry-picked primary actives, confirmation (AID 2560);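 note: 0% and 100% set by the maximum and minimum signal control wells on each plate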
Settings: recombinant TbHK1, G6PDH-coupled NADH A340 absorbance; at 10 µM; active compounds read high
Summary of the method: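 System: Trypanosoma brucei hexokinase 1 enzyme with G6PDH coupling enzyme; Medium: Mg2+, NAD+ and G6PDH coupling mix; Reagent: substrates glucose 0.5 mM and ATP 0.35 mM; Doses: single compound dose of 10 µM final; Incubation: enzyme reaction 2 h at room temperature; Signal: A340 NADH absorbance, EDTA-quenched; Repeats: duplicate measurements per compound.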

inhibition, inactive:
COC(=O)C1CCN(CC(N)=O)CC1 5.76%
O=C(CN1C(=O)C2C3C=CC(C3)C2C1=O)NCCc1ccccc1Cl (centres undefined) -0.0219%
CC1(C)CC(=O)C=C(NCCCNC2CCCCC2)C1 2.17%
COc1cccc(/C=N/Nc2ncc(C(F)(F)F)cc2Cl)c1O -10.9%
